Data from ChEMBL document CHEMBL5058577, “EUbOPEN Chemogenomics Library 2 (Multiplex)” (2022).

Tested on: U2OS
Test: Multiplex assay against U2OS
Assay type: toxicity, cell-based
Conditions: human
Summary of the method: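 Live cells were stained at seeding with Hoechst33342, BioTracker Green Microtubule Cytoskeleton Dye, MitoTracker Red and Annexin V Alexa Fluor 680. Following compound addition, they were imaged on a CQ1 microscope at 37°C and 5% CO2 and gated by CellPathfinder machine learning into Hoechst high-intensity objects or normal cells, with normal cells split into healthy, pyknosed or fragmented nuclei and pyknosed cells into mitotic or apoptotic. Tubulin, mitochondrial-mass and membrane-permeability phenotypes are per cents of healthy-nucleus cells.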

[1] = 12 h, 1 µM, compound concentration 1 uM, replicate 1
[2] = 12 h, 1 µM, compound concentration 1 uM, replicate 2
[3] = 12 h, 10 µM, compound concentration 10 uM, replicate 1
[4] = 12 h, 10 µM, compound concentration 10 uM, replicate 2
[5] = 24 h, 1 µM, compound concentration 1 uM, replicate 1
[6] = 24 h, 1 µM, compound concentration 1 uM, replicate 2
[7] = 24 h, 10 µM, compound concentration 10 uM, replicate 1
[8] = 24 h, 10 µM, compound concentration 10 uM, replicate 2
[9] = 48 h, 1 µM, compound concentration 1 uM, replicate 1
[10] = 48 h, 1 µM, compound concentration 1 uM, replicate 2
[11] = 48 h, 10 µM, compound concentration 10 uM, replicate 1
[12] = 48 h, 10 µM, compound concentration 10 uM, replicate 2

In the case of `S=C(NCCCc1c[nH]cn1)NCCCN(Cc1ccc(Cl)c(Cl)c1)c1ccc(Br)cn1`, the “Population Apoptotic (%)” value [1] is reported as 75%, the “Population Fragmented Nuclei (%)” value [1] is reported as 27% and the “Population Healthy Nuclei (%)” value [1] is reported as 63%. The “Population Hoechst High Intensity Objects (%)” value [1] was 2%, the “Population Membrane Permeable-Phenotype (%)” value [1] was 13% and the “Population Mitochondria Different-Phenotype (%)” value [1] was 2%. The “Population Mitotic Cells (%)” value [1] was 25%, the “Population Normal (%)” value [1] was 97% and the “Population Pyknosed Nuclei (%)” value [1] was 9%. For the same compound, the “Population Tubulin-Different-Phenotype (%)” value [1] was 6%, the “Total Cell Count” value [1] was 228 and the “Population Apoptotic (%)” value [2] was 80%. For the same compound, the “Population Fragmented Nuclei (%)” value [2] was 20%, the “Population Healthy Nuclei (%)” value [2] was 68% and the “Population Hoechst High Intensity Objects (%)” value [2] was 3%. The “Population Membrane Permeable-Phenotype (%)” value [2] was 6%, the “Population Mitochondria Different-Phenotype (%)” value [2] was 9% and the “Population Mitotic Cells (%)” value [2] was 20%. The “Population Normal (%)” value [2] was 96%, the “Population Pyknosed Nuclei (%)” value [2] was 11% and the “Population Tubulin-Different-Phenotype (%)” value [2] was 1%. For the same compound, the “Total Cell Count” value [2] was 93, the “Population Apoptotic (%)” value [3] was 66% and the “Population Fragmented Nuclei (%)” value [3] was 27%. The “Population Healthy Nuclei (%)” value [3] was 46%, the “Population Hoechst High Intensity Objects (%)” value [3] was 6% and the “Population Membrane Permeable-Phenotype (%)” value [3] was 86%. For the same compound, the “Population Mitochondria Different-Phenotype (%)” value [3] was 26%, the “Population Mitotic Cells (%)” value [3] was 33% and the “Population Normal (%)” value [3] was 93%. For the same compound, the “Population Pyknosed Nuclei (%)” value [3] was 26%, the “Population Tubulin-Different-Phenotype (%)” value [3] was 83% and the “Total Cell Count” value [3] was 220. The “Population Apoptotic (%)” value [4] was 58%, the “Population Fragmented Nuclei (%)” value [4] was 24% and the “Population Hoechst High Intensity Objects (%)” value [4] was 0%. The “Population Membrane Permeable-Phenotype (%)” value [4] was 84%, the “Population Mitochondria Different-Phenotype (%)” value [4] was 60% and the “Population Mitotic Cells (%)” value [4] was 41%. The “Population Normal (%)” value [4] was 100%, the “Population Pyknosed Nuclei (%)” value [4] was 29% and the “Population Tubulin-Different-Phenotype (%)” value [4] was 89%. For the same compound, the “Total Cell Count” value [4] was 82, the “Population Apoptotic (%)” value [5] was 81% and the “Population Fragmented Nuclei (%)” value [5] was 22%. For the same compound, the “Population Healthy Nuclei (%)” value [5] was 69%, the “Population Hoechst High Intensity Objects (%)” value [5] was 3% and the “Population Membrane Permeable-Phenotype (%)” value [5] was 11%. For the same compound, the “Population Mitochondria Different-Phenotype (%)” value [5] was 3%, the “Population Mitotic Cells (%)” value [5] was 18% and the “Population Normal (%)” value [5] was 96%. The “Population Pyknosed Nuclei (%)” value [5] was 8%, the “Population Tubulin-Different-Phenotype (%)” value [5] was 9% and the “Total Cell Count” value [5] was 285. The “Population Apoptotic (%)” value [6] was 100%, the “Population Fragmented Nuclei (%)” value [6] was 30% and the “Population Healthy Nuclei (%)” value [6] was 65%. The “Population Hoechst High Intensity Objects (%)” value [6] was 1%, the “Population Membrane Permeable-Phenotype (%)” value [6] was 7% and the “Population Mitochondria Different-Phenotype (%)” value [6] was 5%. The “Population Mitotic Cells (%)” value [6] was 0%, the “Population Normal (%)” value [6] was 98% and the “Population Pyknosed Nuclei (%)” value [6] was 4%. The “Population Tubulin-Different-Phenotype (%)” value [6] was 3%, the “Total Cell Count” value [6] was 125 and the “Population Apoptotic (%)” value [7] was 62%. The “Population Fragmented Nuclei (%)” value [7] was 33%, the “Population Healthy Nuclei (%)” value [7] was 38% and the “Population Hoechst High Intensity Objects (%)” value [7] was 5%. The “Population Membrane Permeable-Phenotype (%)” value [7] was 59%, the “Population Mitochondria Different-Phenotype (%)” value [7] was 17% and the “Population Mitotic Cells (%)” value [7] was 37%. The “Population Normal (%)” value [7] was 94%, the “Population Pyknosed Nuclei (%)” value [7] was 28% and the “Population Tubulin-Different-Phenotype (%)” value [7] was 54%. For the same compound, the “Total Cell Count” value [7] was 227, the “Population Apoptotic (%)” value [8] was 60% and the “Population Fragmented Nuclei (%)” value [8] was 29%. For the same compound, the “Population Healthy Nuclei (%)” value [8] was 40%, the “Population Hoechst High Intensity Objects (%)” value [8] was 2% and the “Population Membrane Permeable-Phenotype (%)” value [8] was 77%. For the same compound, the “Population Mitochondria Different-Phenotype (%)” value [8] was 32%, the “Population Mitotic Cells (%)” value [8] was 39% and the “Population Normal (%)” value [8] was 97%. The “Population Pyknosed Nuclei (%)” value [8] was 29%, the “Population Tubulin-Different-Phenotype (%)” value [8] was 64% and the “Total Cell Count” value [8] was 79. For the same compound, the “Population Apoptotic (%)” value [9] was 83%, the “Population Fragmented Nuclei (%)” value [9] was 17% and the “Population Healthy Nuclei (%)” value [9] was 74%. The “Population Hoechst High Intensity Objects (%)” value [9] was 1%, the “Population Membrane Permeable-Phenotype (%)” value [9] was 5% and the “Population Mitochondria Different-Phenotype (%)” value [9] was 3%. The “Population Mitotic Cells (%)” value [9] was 16%, the “Population Normal (%)” value [9] was 98% and the “Population Pyknosed Nuclei (%)” value [9] was 7%. The “Population Tubulin-Different-Phenotype (%)” value [9] was 2%, the “Total Cell Count” value [9] was 409 and the “Population Apoptotic (%)” value [10] was 87%. The “Population Fragmented Nuclei (%)” value [10] was 28%, the “Population Healthy Nuclei (%)” value [10] was 60% and the “Population Hoechst High Intensity Objects (%)” value [10] was 0%. For the same compound, the “Population Mitotic Cells (%)” value [10] was 12%, the “Population Normal (%)” value [10] was 99% and the “Population Pyknosed Nuclei (%)” value [10] was 11%. The “Population Tubulin-Different-Phenotype (%)” value [10] was 3%, the “Total Cell Count” value [10] was 211 and the “Population Apoptotic (%)” value [11] was 70%. For the same compound, the “Population Fragmented Nuclei (%)” value [11] was 43%, the “Population Healthy Nuclei (%)” value [11] was 8% and the “Population Hoechst High Intensity Objects (%)” value [11] was 21%. The “Population Membrane Permeable-Phenotype (%)” value [11] was 46%, the “Population Mitochondria Different-Phenotype (%)” value [11] was 20% and the “Population Mitotic Cells (%)” value [11] was 29%. The “Population Normal (%)” value [11] was 78%, the “Population Pyknosed Nuclei (%)” value [11] was 47% and the “Population Tubulin-Different-Phenotype (%)” value [11] was 26%. For the same compound, the “Total Cell Count” value [11] was 230, the “Population Apoptotic (%)” value [12] was 73% and the “Population Fragmented Nuclei (%)” value [12] was 50%. For the same compound, the “Population Healthy Nuclei (%)” value [12] was 15%, the “Population Hoechst High Intensity Objects (%)” value [12] was 15% and the “Population Membrane Permeable-Phenotype (%)” value [12] was 57%. For the same compound, the “Population Mitochondria Different-Phenotype (%)” value [12] was 42%, the “Population Mitotic Cells (%)” value [12] was 26% and the “Population Normal (%)” value [12] was 84%. The “Population Pyknosed Nuclei (%)” value [12] was 33%, the “Population Tubulin-Different-Phenotype (%)” value [12] was 57% and the “Total Cell Count” value [12] was 105.
